Reference: ChEMBL document CHEMBL1145556, “Development of potent and selective phosphinic peptide inhibitors of angiotensin-converting enzyme 2” (J Med Chem, 2008)

How the values were obtained:
[1] = target: Angiotensin-converting enzyme 2 (Homo sapiens, UniProt Q9BYF1); experiment: Inhibition of ACE2
Procedure, shortened: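 Recombinant ACE2 (0.3 nM final) preincubated with inhibitor for 45 min, then Mca-APK(Dnp) substrate (35 µM final) added. Run at 25 °C in 50 mM Hepes pH 6.8, 1 M NaCl, 10 µM ZnCl2. Fluorescence rise followed continuously (ex 320, em 405 nm) at under 10% substrate use. Triplicates at five inhibitor concentrations giving 20–80% inhibition; Ki by the Horovitz–Levitzki method.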

[2] = Inhibition of ACE
Procedure, shortened: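 Somatic ACE (0.5 nM) with Mca-Ala-Ser-Asp-Lys-Dpa-OH substrate (15 µM). Otherwise as for ACE2: 45 min enzyme–inhibitor preincubation, 25 °C, 50 mM Hepes pH 6.8, 1 M NaCl, 10 µM ZnCl2. Continuous fluorescence read-out (ex 320, em 405 nm) of initial rates. Triplicates at five concentrations spanning 20–80% inhibition; Ki by the Horovitz–Levitzki method.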

Carboxypeptidase A1 = target: T1, Carboxypeptidase A1 (Bos taurus, UniProt P00730); experiment: Inhibition of bovine carboxypeptidase A
T1 sequence (P00730 whole entry): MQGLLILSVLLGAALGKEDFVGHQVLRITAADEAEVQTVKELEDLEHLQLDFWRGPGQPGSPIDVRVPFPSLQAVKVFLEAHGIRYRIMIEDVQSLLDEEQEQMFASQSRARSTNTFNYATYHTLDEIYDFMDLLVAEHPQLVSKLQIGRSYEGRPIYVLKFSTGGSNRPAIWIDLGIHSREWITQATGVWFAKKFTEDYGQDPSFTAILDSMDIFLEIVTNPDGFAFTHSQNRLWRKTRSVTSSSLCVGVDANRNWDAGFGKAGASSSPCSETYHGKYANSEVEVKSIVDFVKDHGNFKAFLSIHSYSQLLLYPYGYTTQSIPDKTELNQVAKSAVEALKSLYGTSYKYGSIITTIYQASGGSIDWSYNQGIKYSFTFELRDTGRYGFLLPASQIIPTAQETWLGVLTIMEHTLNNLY
Procedure, shortened: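 Bovine pancreatic carboxypeptidase A (0.5 nM) mixed with inhibitor in 50 mM Tris-HCl, 1 M NaCl, pH 7.5. Reaction started by adding furylacryloyl-Phe-Phe (50 µM).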

Sequence of Angiotensin-converting enzyme 2 (Q9BYF1 whole entry): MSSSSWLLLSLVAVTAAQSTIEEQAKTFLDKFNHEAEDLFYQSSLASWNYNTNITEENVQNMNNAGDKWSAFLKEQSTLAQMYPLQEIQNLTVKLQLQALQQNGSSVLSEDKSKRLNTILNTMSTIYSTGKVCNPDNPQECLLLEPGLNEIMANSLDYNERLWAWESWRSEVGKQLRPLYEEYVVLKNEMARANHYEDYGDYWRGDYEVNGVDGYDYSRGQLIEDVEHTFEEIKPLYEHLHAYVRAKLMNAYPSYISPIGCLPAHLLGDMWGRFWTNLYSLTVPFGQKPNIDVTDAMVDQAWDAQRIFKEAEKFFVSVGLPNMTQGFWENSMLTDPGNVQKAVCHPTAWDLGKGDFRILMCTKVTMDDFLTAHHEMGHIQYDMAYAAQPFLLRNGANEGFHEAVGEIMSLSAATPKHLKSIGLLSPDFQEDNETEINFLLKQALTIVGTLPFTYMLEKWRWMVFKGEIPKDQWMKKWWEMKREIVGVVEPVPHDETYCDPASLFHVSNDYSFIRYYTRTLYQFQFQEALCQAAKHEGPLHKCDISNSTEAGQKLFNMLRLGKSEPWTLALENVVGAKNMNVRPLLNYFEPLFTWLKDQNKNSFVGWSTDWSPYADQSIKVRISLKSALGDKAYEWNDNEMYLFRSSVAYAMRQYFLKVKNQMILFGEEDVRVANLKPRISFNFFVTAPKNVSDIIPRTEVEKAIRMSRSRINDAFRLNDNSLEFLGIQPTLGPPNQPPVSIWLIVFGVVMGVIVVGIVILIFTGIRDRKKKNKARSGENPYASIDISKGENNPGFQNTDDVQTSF

Structure (SMILES) | Ki [1] [nM] | Ki [2] [nM] | Ki (Carboxypeptidase A1) [nM]
O=C(N[C@H](Cc1ccccc1)P(=O)(O)C[C@@H](Cc1ccccc1)C(=O)O)OCc1ccccc1 | > 10000 |  | 
C[C@@H](NC(=O)OCc1ccccc1)P(=O)(O)C[C@@H](Cc1ccccc1)C(=O)O | > 10000 |  | 
CC(=O)N[C@@H](Cc1ccccc1)C(=O)N1CCC[C@@H]1P(=O)(O)C[C@@H](Cc1ccccc1)C(=O)O | 5.2 |  | 
O=C(O)[C@H](Cc1ccccc1)CP(=O)(O)[C@H]1CCCN1C(=O)OCc1ccccc1 | 300 |  | 
O=C(O)[C@H](Cc1ccccc1)CP(=O)(O)[C@H]1CCCN1 | > 10000 |  | 
CC(=O)N[C@@H](CC(C)C)C(=O)N1CCC[C@@H]1P(=O)(O)CC(Cc1cc(-c2ccccc2)no1)C(=O)O (stereo partly specified) | 1.25 | > 10000 | 35
CC(=O)N[C@@H](CCC(=O)O)C(=O)N1CCC[C@@H]1P(=O)(O)C[C@@H](Cc1ccccc1)C(=O)O | 7 |  | 
CC(C)C[C@@H](NC(=O)OCc1ccccc1)P(=O)(O)C[C@@H](Cc1ccccc1)C(=O)O | 8000 |  | 
CC(C)C[C@@H](N)P(=O)(O)C[C@@H](Cc1ccccc1)C(=O)O | > 10000 |  | 
C[C@@H](N)P(=O)(O)C[C@@H](Cc1ccccc1)C(=O)O | > 10000 |  | 
CC(=O)N[C@@H](Cc1c[nH]cn1)C(=O)N[C@H](CC(C)C)P(=O)(O)CC(Cc1cc(-c2ccccc2)no1)C(=O)O (stereo partly specified) | 220 |  | > 10000
CC(=O)N[C@@H](Cc1c[nH]cn1)C(=O)N[C@H](CC(C)C)P(=O)(O)C[C@@H](Cc1ccccc1)C(=O)O | 800 |  | 175
CC(=O)N[C@@H](CC(C)C)C(=O)N[C@H](Cc1ccccc1)P(=O)(O)C[C@@H](Cc1ccccc1)C(=O)O | 920 |  | 0.3
CC(=O)N[C@@H](Cc1c[nH]cn1)C(=O)N1CCC[C@@H]1P(=O)(O)CC(Cc1cc(-c2ccccc2)no1)C(=O)O (stereo partly specified) | 0.4 | > 10000 | 1050
C[C@H](CP(=O)(O)[C@H]1CCCN1C(=O)OCc1ccccc1)C(=O)O | 3000 |  | 
CC(=O)N[C@@H](C)C(=O)N1CCC[C@@H]1P(=O)(O)C[C@@H](Cc1ccccc1)C(=O)O | 7.5 |  | 
CC(=O)N[C@@H](Cc1ccc(O)cc1)C(=O)N1CCC[C@@H]1P(=O)(O)C[C@@H](Cc1ccccc1)C(=O)O | 5.2 |  | 
CC(=O)N[C@H](C(=O)N1CCC[C@@H]1P(=O)(O)C[C@@H](Cc1ccccc1)C(=O)O)C(C)C | 6.6 |  | 
CC(C)C[C@H](CP(=O)(O)[C@H]1CCCN1C(=O)OCc1ccccc1)C(=O)O | 300 |  | 
CC(=O)N[C@@H](CCCCN)C(=O)N1CCC[C@@H]1P(=O)(O)C[C@@H](Cc1ccccc1)C(=O)O | 6.5 |  | 
N[C@H](Cc1ccccc1)P(=O)(O)C[C@@H](Cc1ccccc1)C(=O)O | > 10000 |  | 
CC(=O)N[C@@H](CC(C)C)C(=O)N1CCC[C@@H]1P(=O)(O)C[C@@H](Cc1ccccc1)C(=O)O (stereo in doubt) | 0.13 | > 10000 | 0.5
CC(=O)N[C@@H](Cc1c[nH]cn1)C(=O)N1CCC[C@@H]1P(=O)(O)C[C@@H](Cc1ccccc1)C(=O)O (stereo in doubt) | 0.7 | > 10000 | 60
CC(=O)N[C@@H](CC(C)C)C(=O)N1CCC[C@@H]1P(=O)(O)C[C@@H](Cc1ccccc1)C(=O)O (stereo in doubt; 28) | 0.35 |  | 
CC(=O)N[C@@H](Cc1c[nH]cn1)C(=O)N1CCC[C@@H]1P(=O)(O)C[C@@H](Cc1ccccc1)C(=O)O (stereo in doubt; 34) | 2.1 |  | 
